Sampled rows, rich in hits. Any-hit rate of the full collection: about 29%.
CYP2C19 act: cytochrome P450 2C19 (human) activation. P33261. 96,000 tested, under 10 active. recombinant CYP2C19, luciferin-H EGE luminescence; active compounds read high; 0 = fully inhibited enzyme, 1 = untreated enzyme. activation factor at 5 µM;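 active = activation factor of at least 2 at 5 µM in the primary screen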
Ecoli tolC: blocks growth of E. coli BW25113 tolC mutant. OD615. AID 573. 2.2% of 65,000 active. growth inhibition, % at 10 µM (by protocol);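 active = growth inhibition at or above a cutoff equal to the mean over every tested compound plus 3 SD, cut at about 60% in these data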;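 note: growth measured after 20 h incubation at 37 °C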
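Assay system: tolC-deleted E. coli BW25113. Medium: kanamycin-containing LB broth (50 µg/mL). Dosing: 10 µM final, single dose. Timing: bacterial growth with compound for 20 h at 37 °C. Detection: A615 absorbance measurement. Read-out basis: growth inhibition in percent.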
CYP2C9 act: activators of human CYP2C9; AID 1024; P11712; activation factor at 5 µM; recombinant CYP2C9, luciferin-H conversion, luminescence; active compounds read high; factor 1 = untreated enzyme, 0 = blocked; 1.4% of 96,000 active;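 active = activation factor of 2 or more for CYP2C9 at a 5 µM dose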
Target sequence (P11712 whole entry, looked up): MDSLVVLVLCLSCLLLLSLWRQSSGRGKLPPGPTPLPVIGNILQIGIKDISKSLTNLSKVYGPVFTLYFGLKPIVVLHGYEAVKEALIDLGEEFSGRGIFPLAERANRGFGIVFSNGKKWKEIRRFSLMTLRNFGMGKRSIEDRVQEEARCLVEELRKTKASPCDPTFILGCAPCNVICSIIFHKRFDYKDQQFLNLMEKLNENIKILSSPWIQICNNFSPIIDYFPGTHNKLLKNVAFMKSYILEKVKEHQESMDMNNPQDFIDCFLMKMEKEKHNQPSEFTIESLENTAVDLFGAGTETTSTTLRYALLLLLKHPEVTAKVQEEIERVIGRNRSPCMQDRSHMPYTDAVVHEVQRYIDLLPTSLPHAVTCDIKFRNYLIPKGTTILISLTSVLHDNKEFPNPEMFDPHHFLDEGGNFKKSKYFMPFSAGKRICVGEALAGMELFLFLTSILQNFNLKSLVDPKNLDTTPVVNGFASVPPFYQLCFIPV
Ecoli WT expand: E. coli BW25113 growth inhibition, expanded screen; OD600 absorbance; growth inhibition, % at 100 µM; 0.15% of 98,000 active;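 active = growth inhibition above about 50% at one test dose, limit read from the data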;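 note: growth measured after 20 h incubation at 37 °C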
CYP2C9 inh: inhibitors of human CYP2C9 | AID 777 | CYP2C9 Supersomes, luciferin-H conversion, luminescence | inhibition, % at 5 µM | P11712 | 20% of 96,000 active;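 active = blocking of liver enzyme CYP2C9 beyond about 50% at 5 µM, limit read from the data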
CYP2C19 inhib: inhibitors of human CYP2C19. CYP2C19 Supersomes, luciferin-H EGE luminescence, 30 min. inhibition, % at 5 µM. P33261. 21% of 96,000 active;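 active = CYP2C19 inhibition above a set limit at 5 µM in the primary screen, cut at about 50% in these data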
Each line names hits and unclear results; the compound was inactive in the other large screens.

COc1ccc(NC(=O)C(NS(=O)(=O)c2ccc3c(c2)CCCN3C(C)=O)C(C)C)c(OC)c1 (stereo unspecified)	CYP2C9 inh 64
COc1ccc(S(=O)(=O)N(CC(N)=O)C2CCCCC2)cc1Cl	CYP2C19 inhib 72
CCOc1ccccc1NC(=O)C1=C(C)NC(=O)NC1c1cccc(OC)c1OC (stereo unspecified)	none
O=C(Nc1ccc2c(c1)OCCO2)C1CCN(C(=O)c2ccc(F)cc2)CC1	none
Cc1nc2cc(CO)ccc2n1C	none
CC(=O)c1cc2c(cc1NC(=O)CN1CCCCC1C)OCO2 (stereo unspecified)	none
CCCCC(CC)C(=O)Nc1ccccc1C(=O)NC(C)C (stereo unspecified)	none
CCC(SC1=N/C(=C/c2ccccc2OC)C(=O)N1c1ccccc1)C(=O)Nc1cc(C)on1 (stereo unspecified)	CYP2C9 inh 67 (no result: Ecoli tolC)
C=CCn1c(SCC(=O)NC2CCS(=O)(=O)C2)nc2scc(C3CC3)c2c1=O (stereo unspecified)	CYP2C9 inh 72
C=CCSc1nnc(-c2ccc(Cl)cc2Cl)o1	CYP2C19 inhib 84.2
O=S(=O)(c1ccc(Br)s1)N1CCN(Cc2ccc3c(c2)OCO3)CC1	CYP2C9 inh 97, CYP2C19 inhib 89 (no result: Ecoli tolC)
COc1ccc(S(=O)(=O)Nc2ccc3c(c2)OCO3)cc1	CYP2C9 inh 56, CYP2C19 inhib 93 (no result: Ecoli tolC)
COc1ccc(C(=O)NCC(c2ccc(F)cc2)N2CCOCC2)cc1S(=O)(=O)N1CCCC1 (stereo unspecified)	CYP2C19 inhib 92
CC(C)c1ccc(N(C(=O)C(F)(F)F)C(C(=O)NC2CCCCC2)c2ccncc2)cc1 (stereo unspecified)	none (no result: Ecoli tolC)
O=C(COc1ccc(S(=O)(=O)NC2CCCCC2)cc1)NCC1CCCO1 (stereo unspecified)	none
COc1ccc(-c2nc3n(c(=O)c2C#N)CCCS3)cc1	none
CCn1c(SCC(=O)c2ccc(OC)cc2)nnc1C1CC1	CYP2C19 inhib 54.9 (no result: Ecoli tolC)
CC(C)(C)Nc1ncnc2c1cnn2-c1ccccc1	CYP2C9 inh 63 (no result: Ecoli WT expand)
Cc1cc(C(=O)OCCN2C(=O)c3ccccc3C2=O)c2ccccc2n1	CYP2C9 inh 75, CYP2C19 inhib 68 (no result: Ecoli tolC)
O=C(O)CCCCCNC(=O)CCn1cnc2ccccc2c1=O	none
Cc1ccc(O)c(NC(=O)C2CC(c3c(F)cccc3Cl)=NO2)c1 (stereo unspecified)	CYP2C19 inhib 94
NC(=O)c1ccsc1NC(=O)C1CCCCC1	CYP2C19 inhib 63
COc1ccc(S(=O)(=O)Nc2cc(C)c(O)cc2C(C)C)cc1	CYP2C9 act 2.4, CYP2C19 inhib 99
COc1cc(C(=O)Nc2ccc3c(c2)OCCO3)ccc1OC(F)F	CYP2C19 inhib 88
CCCCN(CCCC)S(=O)(=O)c1ccc(NC(=O)CN2CCOCC2)cc1	CYP2C9 inh 91, CYP2C19 inhib 72 (no result: Ecoli tolC)
CCCCn1c(SCC(=O)Nc2cc(C)on2)nc2ccccc2c1=O	none
COc1cc(OC)c(C2CC(=O)N3CN(c4ccccc4C)CSC3=C2C#N)cc1OC (stereo unspecified)	CYP2C9 inh 86
O=C(CSc1ncnc2c1oc1ccccc12)Nc1cccc(C(F)(F)F)c1	none
CC(=C\C(=O)O)/C(=C/c1ccccc1)C(=O)O	none (no result: Ecoli tolC)
O=C(c1ccccc1)[C@H]1[C@H](c2ccccc2)[C@@]2(N=C(c3ccccc3)OC2=O)C2c3ccccc3C=NN21 (stereo partly specified)	none (no result: Ecoli tolC)
C(=N\N1CCN(C2c3ccccc3-c3ccccc32)CC1)/c1cccs1	CYP2C9 inh 82 (no result: Ecoli tolC)
Cc1ccc(NC2OC(CO)C(O)C(O)C2O)cc1 (stereo unspecified)	none (no result: Ecoli tolC)
COc1ccc(NC(=O)c2ocnc2C)cc1OC	none
Cn1c(CSc2nc3ccccc3s2)n[nH]c1=S	CYP2C19 inhib 54
Cc1ccc(C)c(N2CCN(S(=O)(=O)c3ccc4c(c3)OCCO4)CC2)c1	CYP2C9 inh 90, CYP2C19 inhib 81
CCn1c(Oc2ccc(Oc3ncc(Cl)cc3Cl)cc2)nc2c1c(=O)n(C)c(=O)n2C	none (no result: CYP2C19 act, CYP2C9 act, Ecoli WT expand, CYP2C9 inh, CYP2C19 inhib)
Cc1ccc(N/C=C/C(=O)c2ccc(C)cc2)cc1	none (no result: Ecoli tolC)
CC1CCCCC1NS(=O)(=O)c1ccc(S(=O)(=O)NCc2ccncc2)cc1 (stereo unspecified)	CYP2C9 inh 100, CYP2C19 inhib 98

Screening data deposited in PubChem BioAssay by several laboratories.
